Measured values published in paper PMC10433355 (ACS Omega, 2023).
Several values for one entry are separate records, joined by “and”; a condition that tells them apart may be missing. Identical values can stand only once.

Test system: B16F1
Test: MTS assay, melanoma B16F1
Type: cell-based
Conditions: Mus musculus, B16-F1, 72 h, read-out: IC50 B16F1
In short: (§1)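 Cells grown in RPMI 1640 with 10% FBS, 1% penicillin/streptomycin and 1% L-glutamine, trypsinised and counted by hemocytometer. Seeded at 1 × 10^3 cells/well and left 24 h at 37 °C. Test compound added at 300, 100, 50 and 10 µM for 72 h at 37 °C, then removed. […] Triplicate, mean ± SD.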

| IC50 [µM] | SMILES |
| --- | --- |
| > 300 | COc1cccc(-c2nc(C)c(C(=O)Nc3cc(OC)c(OC)c(OC)c3)s2)c1 [2a, 2-(3-Methoxyphenyl)-4-methyl-N-(3,4,5-trimethoxyphenyl)thiazole-5-carboxamide] |
| > 300 | COc1cccc(-c2nc(C)c(C(=O)Nc3cc(OC)ccc3OC)s2)c1 [2h, N-(2,5-Dimethoxyphenyl)-2-(3-methoxyphenyl)-4-methylthiazole-5-carboxamide] |

Test system: CaCo-2
Test: MTS assay, colorectal adenocarcinoma Caco-2
Type: cell-based
Conditions: Homo sapiens, Caco-2, 72 h, read-out: IC50 CaCo-2
In short: as §1

| IC50 [µM] | SMILES |
| --- | --- |
| > 300 | COc1cccc(-c2nc(C)c(C(=O)Nc3cc(OC)c(OC)c(OC)c3)s2)c1 [2a, 2-(3-Methoxyphenyl)-4-methyl-N-(3,4,5-trimethoxyphenyl)thiazole-5-carboxamide] |
| > 300 | COc1cccc(-c2nc(C)c(C(=O)Nc3cc(OC)ccc3OC)s2)c1 [2h, N-(2,5-Dimethoxyphenyl)-2-(3-methoxyphenyl)-4-methylthiazole-5-carboxamide] |

Molecular target: T1, human recombinant COX-2 (Homo sapiens, UniProt P35354)
T1 sequence (P35354 18-604): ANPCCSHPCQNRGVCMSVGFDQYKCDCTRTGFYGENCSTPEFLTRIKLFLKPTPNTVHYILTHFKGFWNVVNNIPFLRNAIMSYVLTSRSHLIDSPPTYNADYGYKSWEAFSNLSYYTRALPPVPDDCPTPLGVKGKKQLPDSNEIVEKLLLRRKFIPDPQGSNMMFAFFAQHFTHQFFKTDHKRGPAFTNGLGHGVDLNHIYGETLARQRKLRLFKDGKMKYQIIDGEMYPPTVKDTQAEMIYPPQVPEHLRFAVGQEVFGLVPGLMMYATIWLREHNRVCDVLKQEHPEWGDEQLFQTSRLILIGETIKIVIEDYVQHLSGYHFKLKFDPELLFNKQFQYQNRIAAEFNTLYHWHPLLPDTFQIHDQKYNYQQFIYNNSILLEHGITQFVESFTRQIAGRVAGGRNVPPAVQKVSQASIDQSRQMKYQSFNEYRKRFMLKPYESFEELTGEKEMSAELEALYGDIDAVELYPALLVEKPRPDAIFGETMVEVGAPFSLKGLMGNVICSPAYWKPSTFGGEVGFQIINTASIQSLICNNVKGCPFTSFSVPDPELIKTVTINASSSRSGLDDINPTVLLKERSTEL
Test: In vitro COX-2 inhibition assay
Type: biochemical
Conditions: IC50 COX-1 divided by IC50 COX-2

| SI (selectivity index / selectivity ratio) | SMILES |
| --- | --- |
| 2.766 and 2.76 | COc1cccc(-c2nc(C)c(C(=O)Nc3cc(OC)c(OC)c(OC)c3)s2)c1 [2a, 2-(3-Methoxyphenyl)-4-methyl-N-(3,4,5-trimethoxyphenyl)thiazole-5-carboxamide] |
| 0.272 | COc1cccc(-c2nc(C)c(C(=O)Nc3cc(OC)ccc3OC)s2)c1 [2h, N-(2,5-Dimethoxyphenyl)-2-(3-methoxyphenyl)-4-methylthiazole-5-carboxamide] |

Same assay, conditions: IC50 COX-2

| IC50 | SMILES |
| --- | --- |
| 0.95 µM and 0.958 µM | COc1cccc(-c2nc(C)c(C(=O)Nc3cc(OC)c(OC)c(OC)c3)s2)c1 [2a, 2-(3-Methoxyphenyl)-4-methyl-N-(3,4,5-trimethoxyphenyl)thiazole-5-carboxamide] |
| 1.23 ± 0.85 µM | COc1cccc(-c2nc(C)c(C(=O)Nc3cc(OC)ccc3OC)s2)c1 [2h, N-(2,5-Dimethoxyphenyl)-2-(3-methoxyphenyl)-4-methylthiazole-5-carboxamide] |

Test system: HepG2
Test: MTS assay, hepatocellular carcinoma HepG2
Type: cell-based
Conditions: Homo sapiens, HepG2, 72 h, read-out: IC50 HepG2
In short: as §1

| IC50 [µM] | SMILES |
| --- | --- |
| 60.8 ± 2.76 | COc1cccc(-c2nc(C)c(C(=O)Nc3cc(OC)c(OC)c(OC)c3)s2)c1 [2a, 2-(3-Methoxyphenyl)-4-methyl-N-(3,4,5-trimethoxyphenyl)thiazole-5-carboxamide] |
| > 300 | COc1cccc(-c2nc(C)c(C(=O)Nc3cc(OC)ccc3OC)s2)c1 [2h, N-(2,5-Dimethoxyphenyl)-2-(3-methoxyphenyl)-4-methylthiazole-5-carboxamide] |

Test system: Hep3B
Test: MTS assay, hepatocellular carcinoma Hep3B
Type: cell-based
Conditions: Homo sapiens, 72 h, read-out: IC50 Hep3B
In short: as §1

| IC50 [µM] | SMILES |
| --- | --- |
| > 300 | COc1cccc(-c2nc(C)c(C(=O)Nc3cc(OC)c(OC)c(OC)c3)s2)c1 [2a, 2-(3-Methoxyphenyl)-4-methyl-N-(3,4,5-trimethoxyphenyl)thiazole-5-carboxamide] |
| > 300 | COc1cccc(-c2nc(C)c(C(=O)Nc3cc(OC)ccc3OC)s2)c1 [2h, N-(2,5-Dimethoxyphenyl)-2-(3-methoxyphenyl)-4-methylthiazole-5-carboxamide] |

Test system: HeLa
Test: MTS assay, cervical adenocarcinoma HeLa
Type: cell-based
Conditions: Homo sapiens, 72 h, read-out: IC50 HeLa
In short: as §1

| IC50 [µM] | SMILES |
| --- | --- |
| > 300 | COc1cccc(-c2nc(C)c(C(=O)Nc3cc(OC)c(OC)c(OC)c3)s2)c1 [2a, 2-(3-Methoxyphenyl)-4-methyl-N-(3,4,5-trimethoxyphenyl)thiazole-5-carboxamide] |
| 250.8 ± 2.42 | COc1cccc(-c2nc(C)c(C(=O)Nc3cc(OC)ccc3OC)s2)c1 [2h, N-(2,5-Dimethoxyphenyl)-2-(3-methoxyphenyl)-4-methylthiazole-5-carboxamide] |

Test system: LX-2 cells
Test: MTS cytotoxicity assay, normal cell line LX-2
Type: cell-based
Conditions: read-out: CC50 LX-2, normal cell line
In short: (§2)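 LX-2 cells seeded at 1 × 10^3 cells/well and left 24 h at 37 °C. Exposed to test compound at 300, 100, 50 and 10 µM for 72 h at 37 °C, with 5-FU as positive control. […] Triplicate, mean ± SD.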

| SMILES | CC50 [µM] |
| --- | --- |
| O=c1[nH]cc(F)c(=O)[nH]1 [5-FU, reference compound] | 8.45 ± 2.02 |

Test system: not listed separately
Test: MTS cytotoxicity assay, normal cell line LX-2
Type: cell-based
Conditions: human, LX-2 cells (normal cell line), CC50 LX-2, normal cell line
In short: as §2

| SMILES | CC50 at 72 h [µM] |
| --- | --- |
| COc1cccc(-c2nc(C)c(C(=O)Nc3cc(OC)c(OC)c(OC)c3)s2)c1 [2a, 2-(3-Methoxyphenyl)-4-methyl-N-(3,4,5-trimethoxyphenyl)thiazole-5-carboxamide] | > 300 |
| COc1cccc(-c2nc(C)c(C(=O)Nc3cc(OC)ccc3OC)s2)c1 [2h, N-(2,5-Dimethoxyphenyl)-2-(3-methoxyphenyl)-4-methylthiazole-5-carboxamide] | > 300 |

Test system: MCF-7
Test: MTS assay, breast carcinoma MCF-7
Type: cell-based
Conditions: Homo sapiens, MCF7, 72 h, read-out: IC50 MCF-7
In short: as §1

| IC50 [µM] | SMILES |
| --- | --- |
| > 300 | COc1cccc(-c2nc(C)c(C(=O)Nc3cc(OC)c(OC)c(OC)c3)s2)c1 [2a, 2-(3-Methoxyphenyl)-4-methyl-N-(3,4,5-trimethoxyphenyl)thiazole-5-carboxamide] |
| > 300 | COc1cccc(-c2nc(C)c(C(=O)Nc3cc(OC)ccc3OC)s2)c1 [2h, N-(2,5-Dimethoxyphenyl)-2-(3-methoxyphenyl)-4-methylthiazole-5-carboxamide] |

Test system: COLO205
Test: MTS assay, colon adenocarcinoma COLO205
Type: cell-based
Conditions: Homo sapiens, COLO 205, 72 h, read-out: IC50 COLO205
In short: as §1

| IC50 [µM] | SMILES |
| --- | --- |
| > 300 | COc1cccc(-c2nc(C)c(C(=O)Nc3cc(OC)c(OC)c(OC)c3)s2)c1 [2a, 2-(3-Methoxyphenyl)-4-methyl-N-(3,4,5-trimethoxyphenyl)thiazole-5-carboxamide] |
| > 300 | COc1cccc(-c2nc(C)c(C(=O)Nc3cc(OC)ccc3OC)s2)c1 [2h, N-(2,5-Dimethoxyphenyl)-2-(3-methoxyphenyl)-4-methylthiazole-5-carboxamide] |

Test system: Hek293t cells
Test: MTS cytotoxicity assay, normal cell line Hek293t
Type: cell-based
Conditions: read-out: CC50 Hek293t, 72 h
In short: as §1

| SMILES | CC50 [µM] |
| --- | --- |
| O=c1[nH]cc(F)c(=O)[nH]1 [5-FU, reference compound] | 4.06 ± 1.82 |

Molecular target: T2, COX-1 (Ovis aries, UniProt P05979)
T2 sequence (P05979 25-600): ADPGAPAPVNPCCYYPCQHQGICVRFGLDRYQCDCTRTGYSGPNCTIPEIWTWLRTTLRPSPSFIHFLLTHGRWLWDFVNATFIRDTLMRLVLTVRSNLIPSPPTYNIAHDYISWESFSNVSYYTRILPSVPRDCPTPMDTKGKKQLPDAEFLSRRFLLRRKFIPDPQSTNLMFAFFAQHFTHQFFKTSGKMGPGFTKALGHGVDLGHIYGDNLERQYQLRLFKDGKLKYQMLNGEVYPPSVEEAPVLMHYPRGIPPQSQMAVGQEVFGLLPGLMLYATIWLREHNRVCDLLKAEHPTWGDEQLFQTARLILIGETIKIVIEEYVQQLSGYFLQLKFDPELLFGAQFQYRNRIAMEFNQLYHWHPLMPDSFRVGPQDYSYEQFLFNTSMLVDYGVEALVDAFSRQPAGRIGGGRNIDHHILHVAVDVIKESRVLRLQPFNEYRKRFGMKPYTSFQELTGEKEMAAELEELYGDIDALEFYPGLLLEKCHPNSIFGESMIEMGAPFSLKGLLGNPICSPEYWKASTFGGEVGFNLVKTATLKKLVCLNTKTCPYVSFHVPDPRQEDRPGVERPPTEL
Test: In vitro COX-1 inhibition assay
Type: biochemical, ovine
Conditions: not given

| IC50 [µM] | SMILES |
| --- | --- |
| 2.65 ± 0.78 | COc1cccc(-c2nc(C)c(C(=O)Nc3cc(OC)c(OC)c(OC)c3)s2)c1 [2a, 2-(3-Methoxyphenyl)-4-methyl-N-(3,4,5-trimethoxyphenyl)thiazole-5-carboxamide] |
| 0.335 ± 0.19 | COc1cccc(-c2nc(C)c(C(=O)Nc3cc(OC)ccc3OC)s2)c1 [2h, N-(2,5-Dimethoxyphenyl)-2-(3-methoxyphenyl)-4-methylthiazole-5-carboxamide] |
